ChEMBL document CHEMBL1139742, “3-(Indol-2-yl)indazoles as Chek1 kinase inhibitors: Optimization of potency and selectivity via substitution at C6” (Bioorg Med Chem Lett, 2006)

Legend:
[1] = biological target: Cyclin-dependent kinase 7 (Homo sapiens, UniProt P50613); assay: Inhibition of Cdk7
[2] = system: NCI-H1299; assay: Release of NCI-H1299 cells from DNA damage-induced cell cycle arrest by CEA; assay type: functional, cell-based; conditions: Homo sapiens
Method in brief: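 NCI-H1299 lung carcinoma cells were arrested by 16 h camptothecin treatment, then exposed to inhibitor for a further 8 h. Escape into mitosis was read as mitosis-specific nucleolin phosphorylation in an antibody-coated bead-based assay. EC50 came from a 10-point half-log dilution series, averaged over tetraplicate determinations.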

[3] = biological target: T1, Serine/threonine-protein kinase Chk1 (Homo sapiens, UniProt O14757); assay: Inhibition of Chek1
T1 sequence (O14757 whole entry): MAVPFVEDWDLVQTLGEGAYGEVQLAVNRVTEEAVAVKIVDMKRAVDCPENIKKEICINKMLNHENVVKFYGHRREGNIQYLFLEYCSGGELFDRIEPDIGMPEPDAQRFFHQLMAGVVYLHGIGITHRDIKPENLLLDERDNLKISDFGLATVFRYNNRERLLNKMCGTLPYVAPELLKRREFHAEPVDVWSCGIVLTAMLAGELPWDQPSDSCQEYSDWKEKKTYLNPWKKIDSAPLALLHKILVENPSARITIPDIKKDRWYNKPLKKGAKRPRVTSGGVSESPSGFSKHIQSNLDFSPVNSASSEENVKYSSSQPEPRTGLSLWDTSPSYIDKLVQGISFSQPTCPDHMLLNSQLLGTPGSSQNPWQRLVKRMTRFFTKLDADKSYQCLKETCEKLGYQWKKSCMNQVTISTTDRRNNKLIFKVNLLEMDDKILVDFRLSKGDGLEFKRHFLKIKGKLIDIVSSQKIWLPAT

[4] = organism: Homo sapiens; assay: Selectivity for Chek1 over Cdk7
[5] = biological target: T1, Serine/threonine-protein kinase Chk1; assay: Inhibition of autophosphorylation of Chek1 in NCI-H1299 cells; assay type: functional, cell-based
Method in brief: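 Cyto-blot of Chek1 autophosphorylation with phospho-S296 Chek1 antibody in NCI-H1299 lung carcinoma cells. Cells incubated with inhibitor 2 h, then camptothecin added for a further 4 h. Cellular assay ATP 2.0 mM. 10-point, 3-fold dilution series. IC50 averaged over triplicate determinations.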

Cyclin-dependent kinase 7, sequence (P50613 whole entry): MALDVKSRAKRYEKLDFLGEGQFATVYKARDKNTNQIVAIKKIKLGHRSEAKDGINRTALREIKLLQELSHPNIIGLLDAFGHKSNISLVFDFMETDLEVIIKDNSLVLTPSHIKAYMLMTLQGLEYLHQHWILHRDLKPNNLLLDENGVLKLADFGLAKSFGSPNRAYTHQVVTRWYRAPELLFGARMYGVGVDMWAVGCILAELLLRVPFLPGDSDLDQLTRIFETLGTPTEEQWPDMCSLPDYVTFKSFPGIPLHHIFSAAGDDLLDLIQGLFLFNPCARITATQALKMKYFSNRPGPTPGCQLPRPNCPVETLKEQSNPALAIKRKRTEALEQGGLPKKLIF

c1cc2[nH]c(-c3n[nH]c4cc(-c5cn[nH]c5)ccc34)cc2cc1CN1CCOCC1
IC50 [1]: 25 nM
EC50 [2]: > 50000 nM
IC50 [3]: 10 nM

c1ccc(-c2ccc3c(-c4cc5cc(CN6CCCCC6)ccc5[nH]4)n[nH]c3c2)cc1
IC50 [1]: 7000 nM
EC50 [2]: 5000 nM
Ratio IC50 [4]: 160
IC50 [3]: 45 nM

c1cn(-c2ccc3c(-c4cc5cc(CN6CCCCC6)ccc5[nH]4)n[nH]c3c2)nn1
IC50 [1]: 57 nM
EC50 [2]: 350 nM
Ratio IC50 [4]: 22
IC50 [3]: 2.6 nM

NCc1nn[nH]c1-c1ccc2c(-c3cc4cc(CN5CCC(F)CC5)ccc4[nH]3)n[nH]c2c1
IC50 [1]: 300 nM
EC50 [2]: 610 nM
IC50 [3]: 0.11 nM

N#Cc1ccc2c(-c3cc4cc(CN5CCOCC5)ccc4[nH]3)n[nH]c2c1
EC50 [2]: > 50000 nM
IC50 [3]: 30 nM

CN(C)C(=O)c1ccc2c(-c3cc4cc(CN5CCOCC5)ccc4[nH]3)n[nH]c2c1
IC50 [1]: > 100000 nM
EC50 [2]: 4000 nM
IC50 [3]: 80 nM

CC(=O)N1CCN(Cc2ccc3[nH]c(-c4n[nH]c5cc(C#N)ccc45)cc3c2)CC1
IC50 [5]: 1000 nM
IC50 [1]: 39 nM
IC50 [2]: > 10000 nM
IC50 [3]: 17 nM

CC(=O)N1CCN(Cc2ccc3[nH]c(-c4n[nH]c5cc(-c6nnn[nH]6)ccc45)cc3c2)CC1
IC50 [5]: > 10000 nM
IC50 [2]: > 10000 nM
IC50 [3]: 2.3 nM

OCc1n[nH]nc1-c1ccc2c(-c3cc4cc(CN5CCCCC5)ccc4[nH]3)n[nH]c2c1
IC50 [1]: 56 nM
EC50 [2]: 690 nM
Ratio IC50 [4]: 190

CC(=O)N1CCN(Cc2ccc3[nH]c(-c4n[nH]c5ccccc45)cc3c2)CC1
IC50 [3]: 640 nM

Cc1cnnn1-c1ccc2c(-c3cc4cc(CN5CCCCC5)ccc4[nH]3)n[nH]c2c1
IC50 [1]: 420 nM
EC50 [2]: 1400 nM
Ratio IC50 [4]: 14
IC50 [3]: 30 nM

c1ccc2[nH]c(-c3n[nH]c4cc(-c5nnn[nH]5)ccc34)cc2c1
IC50 [5]: > 10000 nM
IC50 [2]: > 10000 nM
IC50 [3]: 27 nM

COC(=O)c1ccc2c(-c3cc4cc(CN5CCOCC5)ccc4[nH]3)n[nH]c2c1
IC50 [1]: 6500 nM
EC50 [2]: 1930 nM
IC50 [3]: 62 nM

NC(=O)c1ccc2c(-c3cc4cc(CN5CCOCC5)ccc4[nH]3)n[nH]c2c1
IC50 [1]: 1300 nM
EC50 [2]: 980 nM
IC50 [3]: 12 nM

c1cc2[nH]c(-c3n[nH]c4cc(-c5cnsc5)ccc34)cc2cc1CN1CCCCC1
IC50 [1]: 18 nM
EC50 [2]: > 10000 nM
Ratio IC50 [4]: 1.5
IC50 [3]: 12 nM

OCc1nn[nH]c1-c1ccc2c(-c3cc4cc(CN5CCC(F)CC5)ccc4[nH]3)n[nH]c2c1
IC50 [1]: 180 nM
EC50 [2]: 340 nM
IC50 [3]: 0.3 nM

c1cnn(-c2ccc3c(-c4cc5cc(CN6CCCCC6)ccc5[nH]4)n[nH]c3c2)n1
IC50 [1]: 480 nM
EC50 [2]: 4500 nM
Ratio IC50 [4]: 14
IC50 [3]: 34 nM

CC(=O)N1CCN(Cc2ccc3[nH]c(-c4n[nH]c5cc(Cl)ccc45)cc3c2)CC1
IC50 [3]: 120 nM

c1cnn(-c2ccc3c(-c4cc5cc(CN6CCCCC6)ccc5[nH]4)n[nH]c3c2)c1
IC50 [1]: 2300 nM
EC50 [2]: > 10000 nM
Ratio IC50 [4]: 22
IC50 [3]: 110 nM

Cn1cc(-c2ccc3c(-c4cc5cc(CN6CCOCC6)ccc5[nH]4)n[nH]c3c2)cn1
IC50 [3]: 530 nM

c1cc(-c2ccc3c(-c4cc5cc(CN6CCOCC6)ccc5[nH]4)n[nH]c3c2)[nH]n1
IC50 [1]: 34 nM
EC50 [2]: > 50000 nM
Ratio IC50 [4]: 0.58
IC50 [3]: 59 nM

c1csc(-c2ccc3c(-c4cc5cc(CN6CCCCC6)ccc5[nH]4)n[nH]c3c2)n1
IC50 [1]: 4000 nM
EC50 [2]: 2000 nM
Ratio IC50 [4]: 83
IC50 [3]: 48 nM

CNC(=O)c1ccc2c(-c3cc4cc(CN5CCOCC5)ccc4[nH]3)n[nH]c2c1
IC50 [1]: 4900 nM
EC50 [2]: 650 nM
IC50 [3]: 13 nM

COc1cc(-c2ccc3c(-c4cc5cc(CN6CCCCC6)ccc5[nH]4)n[nH]c3c2)ccc1O
IC50 [1]: 310 nM
EC50 [2]: 92 nM
IC50 [3]: 0.25 nM
